pIC50: −log10 of the molar value.
How the values were obtained:
Type in all cases: functional, cell-based
SMMC-7721 = assay: Cytotoxicity against human SMMC7721 cells assessed as decrease in cell viability after 48 hrs by MTS assay; conditions: SMMC-7721, 48 h
Outline: (§1)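 Cells kept in RPMI-1640 or DMEM with 10% FBS, 37 °C, 5% CO2. Seeded at 1 × 10^5 cells/mL; adherent lines left 12 h to attach, suspension cells (HL-60) seeded just before dosing. Triplicate wells at various concentrations for 48 h; MTS then 4 h at 37 °C; lysis in 20% SDS/50% DMF; OD 490 nm. IC50 by Reed and Muench method.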

HL-60 = assay: Cytotoxicity against human HL60 cells assessed as decrease in cell viability after 48 hrs by MTS assay; conditions: HL-60, 48 h; outline: as §1
A549 = assay: Cytotoxicity against human A549 cells assessed as decrease in cell viability after 48 hrs by MTS assay; conditions: A549, 48 h; outline: as §1
HeLa = assay: Cytotoxicity against human HeLa cells assessed as decrease in cell viability after 48 hrs by MTS assay; outline: as §1
MCF7 = assay: Cytotoxicity against human MCF7 cells assessed as decrease in cell viability after 48 hrs by MTS assay; conditions: MCF7, 48 h; outline: as §1
SW480 = assay: Cytotoxicity against human SW480 cells assessed as decrease in cell viability after 48 hrs by MTS assay; conditions: SW480, 48 h; outline: as §1

Row | Compound | pIC50 (SMMC-7721) | pIC50 (HL-60) | pIC50 (A549) | pIC50 (HeLa) | pIC50 (MCF7) | pIC50 (SW480)
1 | C=C1[C@@H]([C@H](C)C[C@@H](O)/C=C(\C)C(=O)O)CC[C@@]2(C)C3=CC[C@H]4C(C)(C)[C@H](OC(C)=O)CC[C@]4(C)[C@@H]3C[C@@H]12 | < 5.00 | < 5.00 | < 5.00 | < 5.00 | < 5.00 | < 5.00
2 | C=C1[C@@H]([C@H](C)CC/C=C(/C)C(=O)O)CC[C@@]2(C)C3=CC(=O)[C@H]4C(C)(C)[C@H](OC(C)=O)CC[C@]4(C)[C@@H]3C[C@@H]12 | < 5.00 | < 5.00 | < 5.00 | < 5.00 | < 5.00 | < 5.00
3 | CC(=O)O[C@@H]1CC[C@]2(C)[C@@H]3C[C@H]4C(C=O)=C([C@H](C)CC/C=C(/C)C(=O)O)CC[C@@]4(C)C3=CC[C@H]2C1(C)C | < 5.00 | < 5.00 | < 5.00 | < 5.00 | < 5.00 | < 5.00
4 | CC(=O)O[C@@H]1CC[C@]2(C)[C@@H]3CC4=C(CO)[C@@H]([C@H](C)CC/C=C(/C)C(=O)O)CC[C@@]4(C)C3=CC[C@H]2C1(C)C | < 5.00 | < 5.00 | < 5.00 | < 5.00 | < 5.00 | < 5.00
5 | CC(=O)O[C@@H]1CC[C@]2(C)[C@@H]3C[C@H]4[C@@](C)(O)[C@@H]([C@H](C)CC/C=C(/C)C(=O)O)CC[C@@]4(C)C3=CC[C@H]2C1(C)C | < 5.00 | < 5.00 | < 5.00 | < 5.00 | < 5.00 | < 5.00
6 | C=C1[C@@H]([C@H](C)CC/C=C(/C)C(=O)O)CC[C@@]2(C)C3=CC[C@H]4C(C)(C)[C@@H](O)CC[C@]4(C)[C@@H]3C[C@@H]12 | < 5.00 | < 5.00 | < 5.00 | < 5.00 | < 5.00 | < 5.00
7 | C=C1[C@@H]([C@H](C)C[C@H]2C=C(C)C(=O)O2)CC[C@@]2(C)C3=CC[C@H]4C(C)(C)[C@H](O)CC[C@]4(C)[C@@H]3C[C@@H]12 | 4.60 | 4.98 | 4.57 | 4.91 | 4.81 | 4.70
8 | C=C1[C@@H]([C@H](C)CC/C=C(/C)C(=O)O)CC[C@]2(C)[C@H]1C[C@H]1[C@@]3(C)CCC(=O)C(C)(C)[C@@H]3C[C@@H]3O[C@@]312 | < 5.00 | < 5.00 | < 5.00 | < 5.00 | < 5.00 | < 5.00
9 | C=C1[C@@H]([C@H](C)C[C@@H]2C=C(C)C(=O)O2)CC[C@@]2(C)C3=CC[C@H]4C(C)(C)[C@H](O)CC[C@]4(C)[C@@H]3C[C@@H]12 | < 4.40 | 5.13 | < 4.40 | 4.73 | 4.87 | 4.59
10 | C=C1[C@@H]([C@H](C)CC/C=C(/C)C(=O)O)CC[C@@]2(C)C3=CC[C@H]4C(C)(C)C(=O)CC[C@]4(C)[C@@H]3C[C@@H]12 | < 5.00 | < 5.00 | < 5.00 | < 5.00 | < 5.00 | < 5.00
11 | C/C(=C/CC[C@@H](C)C1=C(CO)[C@@H]2C[C@@H]3C(=CC[C@H]4C(C)(C)C(=O)CC[C@]34C)[C@]2(C)CC1)C(=O)O | < 5.00 | < 5.00 | < 5.00 | < 5.00 | < 5.00 | < 5.00
12 | C=C1[C@@H]([C@H](C)CC/C=C(/C)C(=O)O)CC[C@@]2(C)C3=CC[C@H]4C(C)(C)[C@H](O)CC[C@]4(C)[C@@H]3C[C@@H]12 | < 5.00 | < 5.00 | < 5.00 | < 5.00 | < 5.00 | < 5.00
13 | C=C1[C@@H]([C@H](C)CC(=O)/C=C(\C)C(=O)O)CC[C@@]2(C)C3=CC[C@H]4C(C)(C)[C@H](OC(C)=O)CC[C@]4(C)[C@@H]3C[C@@H]12 | 4.94 | 5.51 | 4.89 | 5.11 | 5.34 | 5.22
14 | CC(=O)O[C@H]1C(=O)[C@@]2(C)[C@H]([C@H](OC(=O)c3ccccc3)[C@]3(O)C[C@H](OC(=O)[C@H](O)[C@@H](NC(=O)c4ccccc4)c4ccccc4)C(C)=C1C3(C)C)[C@]1(OC(C)=O)CO[C@@H]1C[C@@H]2O [PACLITAXEL] | > 8.10 | > 8.10 | > 8.10 | > 8.10 | > 8.10 | > 8.10
15 | CC(=O)O[C@@H]1CC[C@]2(C)[C@@H]3C[C@H]4C(CO)=C([C@H](C)CC/C=C(/C)C(=O)O)CC[C@@]4(C)C3=CC[C@H]2C1(C)C | < 5.00 | < 5.00 | < 5.00 | < 5.00 | < 5.00 | < 5.00

Reference: ChEMBL document CHEMBL4000161, “Rearranged 6/6/5/6-Fused Triterpenoid Acids from the Stems of Kadsura coccinea” (J Nat Prod, 2016)
